ChEMBL document CHEMBL1149258, “Synthesis and structure-activity relationships of novel histamine H1 antagonists: indolylpiperidinyl benzoic acid derivatives” (J Med Chem, 2004)

How the values were obtained:
Histamine H1 receptor = Histamine H1 receptor (Cavia porcellus, UniProt P31389); assay: Displacement of [3H]mepyramine from histamine H1 receptor in guinea pig cerebellum membranes; format: cell membranes, Membrane
Procedure, shortened: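 Guinea pig cerebellum membranes (160 µg/mL) incubated with 0.7 nM [3H]-mepyramine at 30 °C for 30 min, 0.5 mL final volume, ended by filtration. Nonspecific binding with 10 µM promethazine. At least six concentrations in duplicate; IC50 by nonlinear regression. Compound stocks 10^-2 M in DMSO, diluted in 50% DMSO.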

Rattus norvegicus [1] = assay: Inhibition of increase in histamine-induced cutaneous vascular permeability in orally dosed Wistar rat model after 4 hrs; format: functional; settings: po
Procedure, shortened: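 Fasted male rats (150-175 g; n=5 per condition) dosed orally in 0.5% methylcellulose/0.1% Tween 80. At 4 h, under light ether, received four intradermal injections of 5 µg histamine, then 0.5% Evans Blue iv. Killed 1 h later. Papule area from maximum and minimum diameters (ellipse); inhibition of papule area; ED50 (mg/kg, po).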

[2] = biological target: T1, Adrenergic receptor alpha-1 (Rattus norvegicus, UniProt P15823+P23944+P43140); assay: Displacement of [3H]prazosin from adrenergic alpha-1 receptor in rat brain membranes; format: cell membranes
T1 sequence (P15823 whole entry): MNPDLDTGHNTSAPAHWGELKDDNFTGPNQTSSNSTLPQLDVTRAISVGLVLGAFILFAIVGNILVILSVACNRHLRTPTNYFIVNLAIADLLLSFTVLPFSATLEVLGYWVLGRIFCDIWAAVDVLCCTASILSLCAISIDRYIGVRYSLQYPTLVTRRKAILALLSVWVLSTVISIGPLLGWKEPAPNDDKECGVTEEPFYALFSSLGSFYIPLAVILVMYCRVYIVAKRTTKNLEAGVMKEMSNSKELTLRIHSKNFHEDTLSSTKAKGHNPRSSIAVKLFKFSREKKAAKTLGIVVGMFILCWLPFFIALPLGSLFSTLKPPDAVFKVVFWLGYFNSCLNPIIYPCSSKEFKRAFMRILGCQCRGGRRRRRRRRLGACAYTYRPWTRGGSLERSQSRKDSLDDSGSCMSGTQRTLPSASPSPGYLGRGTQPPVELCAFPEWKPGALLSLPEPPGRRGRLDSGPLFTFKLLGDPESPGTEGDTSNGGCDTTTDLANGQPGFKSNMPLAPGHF
T1 sequence (P23944 whole entry): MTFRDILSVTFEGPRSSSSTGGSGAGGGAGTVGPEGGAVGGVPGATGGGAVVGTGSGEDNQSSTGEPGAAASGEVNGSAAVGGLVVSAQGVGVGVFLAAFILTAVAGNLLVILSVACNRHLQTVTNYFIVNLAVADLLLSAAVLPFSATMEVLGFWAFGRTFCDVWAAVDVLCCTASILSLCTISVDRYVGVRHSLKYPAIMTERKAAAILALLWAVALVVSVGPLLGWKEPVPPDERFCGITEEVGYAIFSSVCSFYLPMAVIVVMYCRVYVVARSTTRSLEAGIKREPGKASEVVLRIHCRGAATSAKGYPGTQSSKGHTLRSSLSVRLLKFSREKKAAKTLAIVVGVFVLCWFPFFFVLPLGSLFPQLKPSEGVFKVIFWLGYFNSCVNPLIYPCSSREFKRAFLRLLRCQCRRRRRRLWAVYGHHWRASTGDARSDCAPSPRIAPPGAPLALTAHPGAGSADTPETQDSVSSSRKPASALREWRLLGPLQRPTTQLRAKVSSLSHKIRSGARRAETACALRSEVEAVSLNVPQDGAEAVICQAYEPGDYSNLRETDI
T1 sequence (P43140 whole entry): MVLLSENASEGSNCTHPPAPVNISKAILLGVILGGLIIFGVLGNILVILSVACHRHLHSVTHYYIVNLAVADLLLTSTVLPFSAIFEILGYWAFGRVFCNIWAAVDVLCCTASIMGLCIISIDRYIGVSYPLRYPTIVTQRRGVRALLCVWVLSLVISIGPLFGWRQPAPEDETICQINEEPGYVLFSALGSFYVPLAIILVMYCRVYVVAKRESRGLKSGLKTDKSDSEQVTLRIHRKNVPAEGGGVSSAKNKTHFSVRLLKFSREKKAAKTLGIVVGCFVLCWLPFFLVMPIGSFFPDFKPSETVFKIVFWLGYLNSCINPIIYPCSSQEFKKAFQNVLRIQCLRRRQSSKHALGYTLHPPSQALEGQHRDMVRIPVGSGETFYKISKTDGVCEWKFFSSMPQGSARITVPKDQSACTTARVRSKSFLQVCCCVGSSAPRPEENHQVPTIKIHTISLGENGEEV
Procedure, shortened: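 Rat brain membranes (340 µg protein/mL) with 0.25 nM [3H]-prazosin in 50 mM Tris-HCl pH 7.7, room temperature, 60 min, filtration. Nonspecific binding with 100 µM prazosin. Several concentrations run in duplicate; IC50 by nonlinear regression.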

Rattus norvegicus [3] = assay: Inhibition of increase in histamine-induced cutaneous vascular permeability in orally dosed Wistar rat model after 8 hrs; format: functional; settings: po
Procedure, shortened: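 Male Wistar rats (150-175 g), fasted, dosed orally in 0.5% methylcellulose/0.1% Tween 80 (10 mL/kg), n=5. At 1 or 8 h after dosing, four intradermal injections of 5 µg histamine were given, plus iv 0.5% Evans Blue. Papule area (ellipse) measured 1 h later. ED50 in mg/kg po.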

[4] = biological target: Histamine H1 receptor (Mus musculus) (UniProt P70174); assay: Ex vivo displacement of [3H]mepyramine from brain histamine H1 receptor in orally dosed Swiss Albino mouse; format: functional, organism-based
Procedure, shortened: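 Overnight-fasted male mice (20-25 g) dosed orally at several doses (0.5% methylcellulose/0.1% Tween 80, 10 mL/kg), killed 90 min later. Whole brain homogenised in ice-cold 0.05 M Na+/K+ phosphate pH 7.4; aliquots incubated in triplicate with 2 nM final [3H]-mepyramine, 40 min at 30 °C, then filtered. Nonspecific binding from 30 mg/kg po D-chlorpheniramine; total binding from vehicle. Three animals per dose; ED50 reported.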

Chain of Histamine H1 receptor (Mus musculus) (P70174 whole entry): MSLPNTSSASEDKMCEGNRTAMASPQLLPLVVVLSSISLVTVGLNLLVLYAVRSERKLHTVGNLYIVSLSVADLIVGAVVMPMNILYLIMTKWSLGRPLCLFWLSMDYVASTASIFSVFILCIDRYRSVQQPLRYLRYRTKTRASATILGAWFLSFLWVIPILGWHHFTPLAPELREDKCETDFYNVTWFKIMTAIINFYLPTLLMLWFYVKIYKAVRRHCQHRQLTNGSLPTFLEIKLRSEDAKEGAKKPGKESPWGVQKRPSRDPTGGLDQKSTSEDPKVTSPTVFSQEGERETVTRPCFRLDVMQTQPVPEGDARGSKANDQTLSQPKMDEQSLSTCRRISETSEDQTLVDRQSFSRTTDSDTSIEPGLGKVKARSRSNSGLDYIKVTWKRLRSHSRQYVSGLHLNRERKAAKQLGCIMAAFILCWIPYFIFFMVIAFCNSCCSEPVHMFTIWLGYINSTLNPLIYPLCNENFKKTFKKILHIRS
Chain of Histamine H1 receptor (P31389 whole entry): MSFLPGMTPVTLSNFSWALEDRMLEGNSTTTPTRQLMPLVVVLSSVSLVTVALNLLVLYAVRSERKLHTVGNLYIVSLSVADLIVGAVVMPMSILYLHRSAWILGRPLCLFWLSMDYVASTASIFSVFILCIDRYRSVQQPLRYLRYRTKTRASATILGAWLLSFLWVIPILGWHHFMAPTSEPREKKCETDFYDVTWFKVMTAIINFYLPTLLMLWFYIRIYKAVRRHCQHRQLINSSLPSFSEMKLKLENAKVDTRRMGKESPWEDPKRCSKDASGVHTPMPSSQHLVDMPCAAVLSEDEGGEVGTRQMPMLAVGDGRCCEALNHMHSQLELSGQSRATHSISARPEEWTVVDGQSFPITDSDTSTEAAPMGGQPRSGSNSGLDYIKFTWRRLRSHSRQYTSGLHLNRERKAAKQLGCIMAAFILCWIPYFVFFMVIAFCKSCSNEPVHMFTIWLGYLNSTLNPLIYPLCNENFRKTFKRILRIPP

SMILES	IC50 (Histamine H1 receptor)	IC50 [2] [µM]	ED50 (Rattus norvegicus [1]) [mg/kg]	ED50 (Rattus norvegicus [3])	ED50 [4] [mg/kg]
CCOCCn1cc(C2CCN(Cc3cccc(C(=O)O)c3)CC2)c2ccccc21	218 nM (antagonist)		0.011		
O=C(O)c1cccc(CN2CCC(c3cn(Cc4ccco4)c4ccccc34)CC2)c1	87 nM (antagonist)	> 10	1		
CCOCCn1cc(C2CCN(Cc3ccc(OC)c(C(=O)O)c3)CC2)c2ccccc21			0.02		
O=C(O)c1ccccc1OCCN1CCC(c2cn(Cc3ccco3)c3cc(F)ccc23)CC1	37 nM (antagonist)	> 10	0.32	2.2 mg/kg (antagonist)	
COCCn1cc(C2CCN(Cc3ccc(OC)c(C(=O)O)c3)CC2)c2ccc(F)cc21		> 10	0.06	0.02 mg/kg (antagonist)	4
O=C(O)c1cccc(CN2CCC(c3cn(Cc4cccs4)c4ccccc34)CC2)c1		> 10	3		
CCOCCn1cc(C2CCN(Cc3ccc(OCC(=O)O)cc3)CC2)c2ccccc21	322 nM (antagonist)	> 10	> 3		
CCOCCn1cc(C2CCN(Cc3cccc(OCC(=O)O)c3)CC2)c2ccccc21	130 nM (antagonist)	> 10	3		
CCOCCn1cc(C2CCN(Cc3ccccc3C(=O)O)CC2)c2ccccc21	330 nM (antagonist)	> 10	3		
COc1ccc(CN2CCC(c3cn(Cc4ccc(Cl)s4)c4cc(F)ccc34)CC2)cc1C(=O)O		> 10	0.19	0.09 mg/kg (antagonist)	5.5
O=C(O)c1ccccc1OCCN1CCC(c2cn(CCc3ccccn3)c3ccccc23)CC1	570 nM (antagonist)	> 10			
O=C(O)c1ccccc1OCCN1CCC(c2cn(Cc3ccc(Cl)s3)c3ccccc23)CC1			3		
O=C(O)c1ccccc1OCCN1CCC(c2cn(Cc3ccc(Cl)s3)c3cc(F)ccc23)CC1	28 nM (antagonist)	> 10	1		
O=C(O)c1ccccc1OCCN1CCC(c2cn(CC3CC3)c3cc(F)ccc23)CC1		> 10	0.11	0.5 mg/kg (antagonist)	
CCOCCn1cc(C2CCN(Cc3ccccc3OCC(=O)O)CC2)c2ccccc21	196 nM (antagonist)	> 10	> 3		
COc1ccc(CN2CCC(c3cn(Cc4ccoc4)c4cc(F)ccc34)CC2)cc1C(=O)O		> 10	0.02	0.037 mg/kg (antagonist)	7
COCCn1cc(C2CCN(Cc3cccc(C(=O)O)c3)CC2)c2ccc(F)cc21	150 nM (antagonist)	> 10	1		
O=C(O)c1ccccc1OCCN1CCC(c2cn(Cc3ccco3)c3ccccc23)CC1		> 10	3		
CCOCCn1cc(C2CCN(Cc3cccc(C(=O)O)c3)CC2)c2cc(OC)ccc21	500 nM (antagonist)	> 10	> 3		
CCOCCn1cc(C2CCN(Cc3cc(C(=O)O)ccc3Br)CC2)c2ccccc21	345 nM (antagonist)	> 10	3		
CCOCCn1cc(C2CCN(Cc3ccc(F)c(C(=O)O)c3)CC2)c2ccccc21	300 nM (antagonist)	> 10		0.01 mg/kg (antagonist)	0.5
O=C(O)c1cccc(CN2CCC(c3cn(Cc4ccc(Cl)s4)c4ccccc34)CC2)c1	103 nM (antagonist)		> 3		

Now from value to compound, other results behind:

IC50 (Histamine H1 receptor)	IC50 [2] [µM]	SMILES	ED50 (Rattus norvegicus [1]) [mg/kg]	ED50 (Rattus norvegicus [3])	ED50 [4] [mg/kg]
150 nM (antagonist)	3.6	CCOCCn1cc(C2CCN(CCOc3ccccc3C(=O)O)CC2)c2cc(Br)ccc21			
221 nM (antagonist)	8.6	CCOCCn1cc(C2CCN(CCOc3ccc(C)cc3C(=O)O)CC2)c2ccccc21			
	2	CCOCCn1cc(C2CCN(CCOc3cccc(C(=O)O)c3)CC2)c2ccccc21			
100 nM (antagonist)	10	CCOCCn1cc(C2CCN(CCOc3ccccc3C(=O)O)CC2)c2cc(F)ccc21			
	> 10	COCCn1cc(C2CCN(CCOc3ccccc3C(=O)O)CC2)c2ccccc21	1.1		
225 nM (antagonist)	6.9	CCOCCn1cc(C2CCN(CCOc3c(Br)cc(Br)cc3C(=O)O)CC2)c2ccccc21			
80 nM (antagonist)	10	CCOCCn1cc(C2CCN(CCOc3ccccc3C(=O)O)CC2)c2cccc(Br)c21	> 3		
	3	CCOCCn1cc(C2CCN(CCOc3ccc(C(=O)O)cc3)CC2)c2ccccc21			
100 nM (antagonist)	< 10	CCOCCn1cc(C2CCN(CCOc3ccsc3C(=O)O)CC2)c2ccccc21			
500 nM (antagonist)	7.6	CCOCCn1cc(C2CCN(CCOc3ccccc3C(=O)O)CC2)c2cccc(C)c21			
219 nM (antagonist)	> 10	CCOCCn1cc(C2CCN(CCOc3ccc(C(C)=O)cc3C(=O)O)CC2)c2ccccc21			
34 nM (antagonist)		CCOCCn1cc(C2CCN(CCOc3cc(OC)ccc3C(=O)O)CC2)c2ccccc21	0.17		
	> 10	O=C(O)c1ccccc1OCCN1CCC(c2cn(CC3CC3)c3ccccc23)CC1	0.6	1.3 mg/kg (antagonist)	> 100
> 500 nM	6.9	CCOCCn1cc(C2CCN(CCOc3ccccc3C(=O)O)CC2)c2ccc(C(F)(F)F)cc21			
76 nM (antagonist)	10	CCOCCn1cc(C2CCN(CCOc3ccccc3C(=O)O)CC2)c2ccc(F)cc21			
390 nM (antagonist)	6.2	O=C(O)c1ccccc1OCCN1CCC(c2cn(CCC3COCCO3)c3ccccc23)CC1 (configuration not stated)	3		
	> 10	C=CCn1cc(C2CCN(CCOc3ccccc3C(=O)O)CC2)c2ccccc21	3		
98 nM (antagonist)	3.7	O=C(O)c1ccccc1OCCN1CCC(c2cn(Cc3cccs3)c3ccccc23)CC1			
500 nM (antagonist)	10	CCOCCn1cc(C2CCN(CCOc3cccc(F)c3C(=O)O)CC2)c2ccccc21			
